Source: ChEMBL document CHEMBL1671628, “Cell density and cell aging as factors modulating antifungal resistance of Candida albicans biofilms” (2008)
In brackets after ≈: the same amount, converted by molar mass.

Key:
Candida albicans [1] = test: Antifungal activity against 10^7 cells/ml Candida albicans ATCC 90028 planktonic cells by XTT reduction assay; assay type: functional
In short: (§1)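 High-density planktonic suspensions (10^7 or 10^8 cells/ml) added to serially double-diluted drugs as in the NCCLS setup, run in parallel in RPMI 1640 + 2% glucose and YNB + 100 mM glucose. Viability read by XTT (1 mg/ml) with menadione (0.4 mM stock, 5:1), 3 h dark at 37°C, A490 minus blank wells. MIC50 = lowest concentration giving 50% reduction versus drug-free control.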

Candida albicans [2] = test: Antifungal activity against 10^7 cells/ml wild-type Candida albicans BF-1 planktonic cells by XTT reduction assay; assay type: functional; in short: as §1
Candida albicans [3] = test: Antifungal activity against 10^8 cells/ml Candida albicans ATCC 90028 planktonic cells by XTT reduction assay; assay type: functional; in short: as §1
Candida albicans [4] = test: Antifungal activity against 10^8 cells/ml wild-type Candida albicans BF-1 planktonic cells by XTT reduction assay; assay type: functional
In short: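 Planktonic suspensions at 1 × 10^8 cells/ml added to twofold serial drug dilutions in 96-well plates (NCCLS format). Run in parallel in RPMI 1640 + 2% glucose and YNB + 100 mM glucose. Readout by XTT reduction: XTT–menadione in PBS, 3 h at 37°C in the dark, A490 minus blank. MIC50 is 50% reduction vs drug-free control.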

Candida albicans [5] = test: Antifungal activity against 24 hrs cultures of 10^7 cells/ml Candida albicans ATCC 90028 biofilms by XTT reduction assay; assay type: functional
In short: (§2)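 Washed late-exponential cells at 1 × 10^7 cells/ml in YNB + 100 mM glucose were adhered 1.5 h at 37°C with shaking at 75 rpm, washed, then grown 24 or 48 h at 37°C, 75 rpm. Biofilms were washed and exposed 24 or 48 h at 37°C to twofold dilutions in RPMI + 2% glucose. Read by XTT at A490. MIC50 is 50% reduction vs drug-free control. Three experiments, four replicates.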

Candida albicans [6] = test: Antifungal activity against 24 hrs cultures of 10^7 cells/ml wild-type Candida albicans BF-1 biofilms by XTT reduction assay; assay type: functional; in short: as §2
Candida albicans [7] = test: Antifungal activity against 10^3 cells/ml Candida albicans SC5314 by NCCLS method; assay type: functional
In short: (§3)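 Planktonic broth microdilution per NCCLS (CLSI): inoculum from 24-h SDA cultures adjusted to 0.5 McFarland at 520 nm, diluted in RPMI 1640 to about 0.5 × 10^3 to 2.5 × 10^3 cells/ml. Cells exposed to twofold drug dilutions, incubated 35°C for 48 h, then MIC read. Three separate occasions.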

Candida albicans [8] = test: Antifungal activity against 10^8 cells/ml Candida albicans SC5314 planktonic cells by XTT reduction assay; assay type: functional; in short: as §1
Candida albicans [9] = test: Antifungal activity against 24 hrs cultures of 10^7 cells/ml Candida albicans SC5314 biofilms by XTT reduction assay; assay type: functional; details: SC5314, 24 h; in short: as §2
Candida albicans [10] = test: Antifungal activity against 24 hrs cultures of 10^7 cells/ml Candida albicans ATCC 90028 planktonic cells by XTT reduction method; assay type: functional
In short: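 Standard 1 × 10^7 cells/ml suspension in YNB + 100 mM glucose propagated planktonically 24 h alongside age-matched biofilms, then exposed to twofold drug dilutions. Metabolic activity read by XTT–menadione reduction, 3 h dark, 37°C, A490 background-subtracted. MIC50 is the 50% reduction point versus drug-free control.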

Candida albicans [11] = test: Antifungal activity against 24 hrs cultures of 10^7 cells/ml Candida albicans BF-1 planktonic cells by XTT reduction method; assay type: functional
In short: (§4)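 Age-matched planktonic cultures were grown from the same 1 × 10^7 cells/ml YNB + 100 mM glucose suspension under the biofilm conditions for 24 or 48 h. They were tested against twofold drug dilutions by XTT reduction (3 h at 37°C in the dark, A490 minus blank). MIC50 is 50% reduction vs drug-free control.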

Candida albicans [12] = test: Antifungal activity against 48 hrs cultures of 10^7 cells/ml Candida albicans ATCC 90028 planktonic cells by XTT reduction method; assay type: functional; in short: as §4
Candida albicans [13] = test: Antifungal activity against 48 hrs cultures of 10^7 cells/ml Candida albicans BF-1 planktonic cells by XTT reduction method; assay type: functional; in short: as §4
Candida albicans [14] = test: Antifungal activity against 24 hrs cultures of 10^7 cells/ml Candida albicans ATCC 90028 biofilms by XTT reduction method; assay type: functional; in short: as §2
Candida albicans [15] = test: Antifungal activity against 24 hrs cultures of 10^7 cells/ml Candida albicans BF-1 biofilms by XTT reduction method; assay type: functional; in short: as §2
Candida albicans [16] = test: Antifungal activity against 48 hrs cultures of 10^7 cells/ml Candida albicans ATCC 90028 biofilms by XTT reduction method; assay type: functional; in short: as §2
Candida albicans [17] = test: Antifungal activity against 48 hrs cultures of 10^7 cells/ml Candida albicans BF-1 biofilms by XTT reduction method; assay type: functional; in short: as §2
Candida albicans [18] = test: Antifungal activity against 24 hrs cultures of 10^7 cells/ml biofilm-derived Candida albicans ATCC 90028 planktonic cells hrs by XTT reduction method; assay type: functional
In short: (§5)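 Biofilms grown from 1 × 10^7 cells/ml (YNB + 100 mM glucose, 1.5 h adherence, 37°C, 75 rpm) for 24 or 48 h, washed, scraped and moved to wells of serially double-diluted drugs. Incubated with drug 24 or 48 h, then XTT–menadione read at 490 nm. MIC50 = 50% reduction versus drug-free control.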

Candida albicans [19] = test: Antifungal activity against 24 hrs cultures of 10^7 cells/ml biofilm-derived Candida albicans BF-1 planktonic cells hrs by XTT reduction method; assay type: functional
In short: (§6)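 Biofilms grown 24 or 48 h from 1 × 10^7 cells/ml were washed, scraped and transferred into plates of twofold serially diluted drugs. They were incubated 24 or 48 h. MIC was read by XTT reduction (3 h at 37°C in the dark, A490 minus blank) as 50% reduction vs drug-free control.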

Candida albicans [20] = test: Antifungal activity against 48 hrs cultures of 10^7 cells/ml biofilm-derived Candida albicans ATCC 90028 planktonic cells hrs by XTT reduction method; assay type: functional; in short: as §6
Candida albicans [21] = test: Antifungal activity against 48 hrs cultures of 10^7 cells/ml biofilm-derived Candida albicans BF-1 planktonic cells hrs by XTT reduction method; assay type: functional; in short: as §5
Candida albicans [22] = test: Ratio of MIC for 10^8 cells/ml wild-type Candida albicans BF-1 to MIC for 10^7 cells/ml wild-type Candida albicans BF-1 grown as planktonic cells; assay type: functional; in short: as §1
Candida albicans [23] = test: Antifungal activity against 10^3 cells/ml Candida albicans ATCC 90028 by NCCLS method; assay type: functional; in short: as §3
Candida albicans [24] = test: Antifungal activity against 10^3 cells/ml wild-type Candida albicans BF-1 by NCCLS method; assay type: functional; in short: as §3
Candida albicans [25] = test: Antifungal activity against 10^5 cells/ml Candida albicans ATCC 90028 by EUCAST method; assay type: functional
In short: (§7)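 EUCAST AFST planktonic broth microdilution: RPMI 1640 plus 2% glucose, inoculum 0.5 × 10^5 to 2.5 × 10^5 cells/ml, twofold drug dilutions. Performed on three different occasions.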

Candida albicans [26] = test: Antifungal activity against 10^5 cells/ml wild-type Candida albicans BF-1 by EUCAST method; assay type: functional; in short: as §7
Candida albicans [27] = test: Antifungal activity against 48 hrs cultures of 10^8 cells/ml Candida albicans ATCC 90028 biofilms by XTT reduction assay; details: ATCC 90028, 48 h
Candida albicans [28] = test: Antifungal activity against 48 hrs cultures of 10^8 cells/ml wild-type Candida albicans BF-1 biofilms by XTT reduction assay; details: BF-1, 48 h
Candida albicans [29] = test: Antifungal activity against 48 hrs cultures of 10^7 cells/ml Candida albicans ATCC 90028 biofilms by XTT reduction assay; assay type: functional; in short: as §2
Candida albicans [30] = test: Antifungal activity against 48 hrs cultures of 10^7 cells/ml wild-type Candida albicans BF-1 biofilms by XTT reduction assay; assay type: functional; in short: as §2

| Molecule | MIC (Candida albicans [1]) | MIC (Candida albicans [2]) | MIC (Candida albicans [3]) | MIC (Candida albicans [4]) | MIC (Candida albicans [5]; ATCC 90028, 24 h) | MIC (Candida albicans [6]; BF-1, 24 h) | MIC (Candida albicans [7]) | MIC (Candida albicans [8]) | MIC (Candida albicans [9]) | MIC (Candida albicans [10]; ATCC 90028, 24 h) | MIC (Candida albicans [11]; BF-1, 24 h) | MIC (Candida albicans [12]; ATCC 90028, 48 h) | MIC (Candida albicans [13]; BF-1, 48 h) | MIC (Candida albicans [14]; ATCC 90028, 24 h) | MIC (Candida albicans [15]; BF-1, 24 h) | Ratio (Candida albicans [22]) | MIC (Candida albicans [23]) | MIC (Candida albicans [24]) | MIC (Candida albicans [25]) | MIC (Candida albicans [26]) | also measured |
| --- | --- | --- | --- | --- | --- | --- | --- | --- | --- | --- | --- | --- | --- | --- | --- | --- | --- | --- | --- | --- | --- |
| Nc1nc(=O)[nH]cc1F [FLUCYTOSINE] | 6.5 µg/mL (≈ 50.4 µM) | 6.5 µg/mL (≈ 50.4 µM) | > 420 µg/mL | > 420 µg/mL | > 420 µg/mL | > 420 µg/mL | 0.8 µg/mL (≈ 6.2 µM) | > 420 µg/mL | > 420 µg/mL | > 420 µg/mL | > 420 µg/mL | > 420 µg/mL | > 420 µg/mL | > 420 µg/mL | > 420 µg/mL | >1000 | 0.8 µg/mL (≈ 6.2 µM) | 0.8 µg/mL (≈ 6.2 µM) | 0.8 µg/mL (≈ 6.2 µM) | 0.8 µg/mL (≈ 6.2 µM) | MIC (Candida albicans [16]; ATCC 90028, 48 h): > 420 µg/mL; MIC (Candida albicans [17]; BF-1, 48 h): > 420 µg/mL; MIC (Candida albicans [18]; ATCC 90028, 24 h): > 420 µg/mL; MIC (Candida albicans [19]; BF-1, 24 h): > 420 µg/mL; MIC (Candida albicans [20]; ATCC 90028, 48 h): > 420 µg/mL; MIC (Candida albicans [21]; BF-1, 48 h): > 420 µg/mL; MIC (Candida albicans [27]): > 420 µg/mL; MIC (Candida albicans [28]): > 420 µg/mL |
| CC(=O)N1CCN(c2ccc(OCC3COC(Cn4ccnc4)(c4ccc(Cl)cc4Cl)O3)cc2)CC1 (stereo unspecified) [KETOCONAZOLE] | 8 µg/mL (≈ 15.1 µM) | 16 µg/mL (≈ 30.1 µM) | 64 µg/mL (≈ 120 µM) | > 64 µg/mL | 64 µg/mL (≈ 120 µM) | > 64 µg/mL | 0.125 µg/mL (≈ 0.235 µM) | > 64 µg/mL | > 64 µg/mL | 8 µg/mL (≈ 15.1 µM) | 16 µg/mL (≈ 30.1 µM) | > 64 µg/mL | > 64 µg/mL | > 64 µg/mL | > 64 µg/mL | 256 | 0.125 µg/mL (≈ 0.235 µM) | 0.125 µg/mL (≈ 0.235 µM) | 0.125 µg/mL (≈ 0.235 µM) | 0.125 µg/mL (≈ 0.235 µM) | MIC (Candida albicans [16]; ATCC 90028, 48 h): > 64 µg/mL; MIC (Candida albicans [17]; BF-1, 48 h): > 64 µg/mL; MIC (Candida albicans [18]; ATCC 90028, 24 h): > 64 µg/mL; MIC (Candida albicans [19]; BF-1, 24 h): > 64 µg/mL; MIC (Candida albicans [20]; ATCC 90028, 48 h): > 64 µg/mL; MIC (Candida albicans [21]; BF-1, 48 h): > 64 µg/mL; MIC (Candida albicans [27]): 64 µg/mL (≈ 120 µM); MIC (Candida albicans [28]): > 64 µg/mL |
| NYSTATIN | 2 µg/mL | 2 µg/mL | 8 µg/mL | 16 µg/mL | – | – | – | – | – | – | – | – | – | – | – | 8 | 1 µg/mL | 2 µg/mL | 1 µg/mL | 2 µg/mL | MIC (Candida albicans [5]): 16 µg/mL; MIC (Candida albicans [6]): 32 µg/mL; MIC (Candida albicans [29]): 16 µg/mL; MIC (Candida albicans [30]): 32 µg/mL; MIC (Candida albicans [10]): 2 µg/mL; MIC (Candida albicans [11]): 4 µg/mL; MIC (Candida albicans [12]): 8 µg/mL; MIC (Candida albicans [13]): 16 µg/mL; MIC (Candida albicans [14]): 16 µg/mL; MIC (Candida albicans [15]): 32 µg/mL; MIC (Candida albicans [16]): 16 µg/mL; MIC (Candida albicans [17]): 32 µg/mL; MIC (Candida albicans [18]): 2 µg/mL; MIC (Candida albicans [19]): 4 µg/mL; MIC (Candida albicans [20]): 8 µg/mL; MIC (Candida albicans [21]): 16 µg/mL |
